Experimental data: the RNAGym collection of RNA variant scans (doi:10.1126/science.aae0568)
This sample holds only a part of the variants without activity.

B1: tRNA (parent)
chain: GUUCCGUUGGCGUAAUGGUAACGCGUCUCCCUCCUAAGGAGAAGACUGCGGGUUCGAGUCCCGUACGGAACG

Variants of: B1
Test: yeast fitness relative to wild type (ratio to wild type); higher = fitter; tRNA-Arg(CCU), competitive growth, 37 C, YPD
Summary of the method: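 Variants of the tRNA-Arg(CCU) gene were chemically synthesised with a 3% per-site mutation rate across 69 sites and placed at the native genomic locus in Saccharomyces cerevisiae. Six parallel replicates of the pooled strains were competed in YPD at 37°C for 24 hours, and gene amplicons from the start and end populations were read by 100-nucleotide paired-end sequencing. Darwinian fitness relative to wild type was derived from changes in genotype frequencies. Genotypes required ≥ 100 starting reads, and estimates < 0.5 were set to 0.5.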

Variant	yeast fitness
GUUCCGUUGGCGUAAUGGUAACGCGUGUCUCUCCUAAGGAGAAGACUGCGGCUUCGAGUCCCGUACGGAACG [C27G C30U G52C]	0.507
GUUACGUUGGCGUAAUGGUAACGCAUUGCCCUGCUGAGGAGAAGACUGCGGGUUCGAGUCCCGUACGGAACG [C4A G25A C27U U28G C33G A36G]	≤ 0.5
GGUCCGUUCGCAUAAUGGUAACGCGUCUCCCUCCUAAGGAGCAGAAUGCGGGUUCGAGUCCCGUACGCAACG [U2G G9C G12A A42C C46A G68C]	≤ 0.5
GUUCCGUUGGCGUAAUGGUAACGCGUCUCCCUCCUAAGGAGAAGACUGCGGGUACGAGCCGCGUACGGAACG [U54A U59C C61G]	≤ 0.5
GUUCCGUUGGCGUAAUGGUAACGCGUCACCCUCUUAAGGAGAAGACUGCGGAUUCGAGCCCCGUAUGGAACG [U28A C34U G52A U59C C66U]	≤ 0.5
GUUCCGUUCGCGUAAUGGUAACGCGUCUCCCUCCUAAGGAGAGGACUGCGGGUUCGAGUCCCGUACGAAACG [G9C A43G G68A]	≤ 0.5
GUUGCGUUGGCGUAAUGGUAACGCGUCUGCCUCCUAAGGAGAAGACUGCGGGUUCGAGUCCCGUAUGGAACG [C4G C29G C66U]	0.588
GUUCCGUUGGCGUAAUGGUCACACGUCUCCCUCCAAAGGAGAAGACUGCGGCUUAGAGUCCCGUACGGAACG [A20C G23A U35A G52C C55A]	≤ 0.5
GUUCGGUUGGCGUAAUGGUAACGCGUCUCCGUCCUAAGGAGUAGACUGCGGGUUCGAGUCCCGUACGGAACG [C5G C31G A42U]	0.623
GUUCCGGUGGCGUAAUGGUAACGCCUCUCCCUCCUAAGGAGAAGACUGCGGGUUCGAGUACCGUACGGAACG [U7G G25C C60A]	0.623
GUUCCGUUGGCGUAAUCGUAACGUGUCUCCCUCCUAAGGAGAAGACUGCGGGUUCGAGUCCCGUACGGAACG [G17C C24U]	0.607
GUUCCGUUGGCGUAAGGGUAGCGCGUCUCUCUCCUACGGAGAAGACUGCGGGUUCGAGUCCCGUACGGAACG [U16G A21G C30U A37C]	≤ 0.5
GUUCCAUUGGCGUAAUGGUAAUGCGUCUCCCUCCUAGGGAGAAGACUGCGGGUUCGAGUCCCGUACGAGACG [G6A C22U A37G G68A A69G]	≤ 0.5
GUUCCGUUGGCGUAAUGGUAACGCGUGUCUCUCCUAAGGAGAAGACUGCGGGUUCGAGUCCCGUAUGGAACG [C27G C30U C66U]	≤ 0.5
GUUCCGUUGGCGUUAUGGUAACGCGUCUUCCUCCUAUGGAGAAGACUGCAGGUUCGAGUCCCGUACGGAACG [A14U C29U A37U G50A]	≤ 0.5
GUUCCGUUGGUGUAAUGGUAACGCGUCUCUCUCCUAAGGAGUAGACUGCGAGUUCGUGUCCCGUUCGGAUCG [C11U C30U A42U G51A A57U A65U A70U]	≤ 0.5
GUUCCGUUGGCGUAAUCGUUACGCGUUUCCCUCCUAAGGAGAAGACUGCGGGCUCGAGUCCCGUACGGAACG [G17C A20U C27U U53C]	0.619
GUUCCGUUGGCGUAUUGAUAACGCGUCUCCCUCCUAAGGAGUAGACUGCGGGUUCGAGUCCCGUACGGAACG [A15U G18A A42U]	0.567
GUUCCGUUGGCGUAAUGGUAAGGCGUUUCCCUCCUAAGGAGAAGACUGCGGGUUCGAGUCCCGUAUGGAACG [C22G C27U C66U]	0.701

Variant	yeast fitness
GUUCCGUUGGCGUAAUGGUAACGCGUUUCUCUCCUAAGGAGAAGACUGCGGGUUCGAGUCCCGUACGGAGCG [C27U C30U A70G]	0.624
GUUCCGUUGGCGUCAUGGUAACGCGUCUCCCUCCUAAGGAGAAGCCUGGGGGUCCGAGUCCCGUAUGGAACG [A14C A45C C49G U54C C66U]	≤ 0.5
GUUCCGUUGGCGUAAUGGUAACGCGUCUCCUUCCUAAGGAAAAGACUGCGGGUUCGAGUCCCGUACGGUACG [C31U G41A A69U]	0.808
GUUCUGUUGGCGUAAAGGUAACGCGUCUCCCUCCUAAGGAGAAGACCGCGGGUUCGAGUCCCGUACGGAACG [C5U U16A U47C]	0.785
GUUCCAUUGGCGUAGUGGUAACGCGUCUCCCUCCUAAGGAGAAGACUGCGGGUUCGAGUCCCGUUCGGAACG [G6A A15G A65U]	0.607
GUUCAGUUGGCGCAAUGGUAACGCGUAGCCCUCCUAAGGAGAAGACUGCGGGUUCGAGUCCCGUACUGAACG [C5A U13C C27A U28G G67U]	≤ 0.5
GUUAUGUUGGCGUAAUGGUAACGCGUCUCCCUCCUAAGGAGAAGACUGCGGGUUCGACUCCCGAACGGAACG [C4A C5U G58C U64A]	0.572
GUUCCGUUGGCGUAAUGGUAACCCGUCUCCCUCCUAAGGAGAAGACUGGGGGUUCGAGUCCCAUACGGAACG [G23C C49G G63A]	≤ 0.5
GUUCCGUUGGCGUAACGGUAACGCGUCUCCCUCCUAAGGAGAAGAGUGCGGGUUCAAGUCCCGUACGGAACG [U16C C46G G56A]	0.748
GUUCCGUUGGCGUAAUGGUAACGCGUGACCCUCCUAAGGAGAAGACUGCGGAUUUGAGUCCCGUACGGAACG [C27G U28A G52A C55U]	≤ 0.5
GUUCCGUUAGCGUAAUGGUAACGGGUCUCCCUCGUAAGGAGAAGACUGCGGGUUCGAGUCCCGUACGGUACG [G9A C24G C34G A69U]	0.533
GUUCCGUUGGCGUAAUGGUAACGCGUCUCCCUCCUACGGAGAAGACUGCGGGUUCGAGUCCCGAACGGAACG [A37C U64A]	0.729
GUUCCGUUGGCGUUAUAGUAACGCGUCUGCCUCUAAACGAGAAGACUGCGGGUUGGAGUCCCGUACGGGCCG [A14U G17A C29G C34U U35A G38C C55G A69G A70C]	0.511
GUUCCGUUGGCGUAAUGGUAACGCGUAUCCCUCCUGAGGAGAGGACUGCGGGUUUGAGUUCCGUACGGAACG [C27A A36G A43G C55U C60U]	≤ 0.5
GUUCCGUAGGCGUAAUGGUAACCCGUCUCCCUCCUAAGGAGAAGACUGCGGGUUCGAGUCUCGUACGGAACG [U8A G23C C61U]	0.575
GUUCAGUUGGCGUAAUGGUAACGCGUCUCCCUCCUAAGGAGAAGACUGCGGCUUCGAGUCCCGUACGGAACG [C5A G52C]	0.567
GUCCCGUUGGCGUAAUGGAAACGCGUUUCCCUCCUAAGGAGAAGACUGCGGGUUCGAGUCCCGUACGGAACG [U3C U19A C27U]	0.696
GUUCCGUUGGCGUAAUGGAAAGGCGUCUCCCUCCUAAGGAGAAGUCUGUGGGUUCGAGUCCCGAACGGAACG [U19A C22G A45U C49U U64A]	≤ 0.5
GUUCAGUUGGCGUAAUGGUAACGCGUCUCCCUCCUAAGGAGAAGACUGCGGGUUCGGGUGCCGUACGGAACG [C5A A57G C60G]	≤ 0.5
